The text below walks through data of ChEMBL document CHEMBL4316616, “Efficacy of TLR7 agonistic imidazoquinoline as immunochemotherapeutic agent against P. Berghei ANKA infected rodent host” (Bioorg Med Chem Lett, 2019).

SMILES strings stand for the structures. Calls of active or inactive are those of the source. The calls are words filed in the database; no cut-off is given here.

Data set [1] relates to Plasmodium berghei. As to the kind of experiment: Antiparasitic activity against Plasmodium berghei ANKA infected in Laca mouse assessed as reduction in parasitemia at 10 ug, ip administered for 4 days measured on day 9 by Giemsa-staining based assay. The class given is functional, organism-based.
Data set [2] in a line: Toxicity in Laca mouse infected with Plasmodium berghei ANKA assessed as death at 10 ug, ip co-treated with chloroquine for 4 days measured on day 30. The class given is organism-based. Conditions: in vivo, 96 h. A digest of the protocol: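 Mice (6/group) were infected i.p. with 1x10⁶ P. berghei ANKA parasitized RBCs on D0. TLR7 agonist was given i.p. plus chloroquine 10 mg/kg orally (0.2 mL/mouse each), daily D0–D3. Survival and parasitemia (Giemsa-stained thin blood smears of individual mice) were followed for about one month.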

The subject of data set [3] is Plasmodium berghei. As to the kind of experiment: Antiparasitic activity against Plasmodium berghei ANKA infected in Laca mouse assessed as reduction in parasitemia at 10 ug, ip co-administered with chloroquine for 4 days measured on day 25 by Giemsa-staining based assay. The class given is functional, organism-based.
For data set [4], the system named is Plasmodium berghei. As to the kind of experiment: Antiparasitic activity against Plasmodium berghei ANKA infected in Laca mouse assessed as reduction in CD3+ cell level in brain at 10 ug, ip administered for 4 days measured on day 10 by flow cytometry. The class given is functional, organism-based.
The subject of data set [5] is Plasmodium berghei. As to the kind of experiment: Antiparasitic activity against Plasmodium berghei ANKA infected in Laca mouse assessed as reduction in CD8+ cell level in brain at 10 ug, ip administered for 4 days measured on day 10 by flow cytometry. The class given is functional, organism-based.
Data set [6] relates to Plasmodium berghei. As to the kind of experiment: Antiparasitic activity against Plasmodium berghei ANKA infected in Laca mouse assessed as increase in Treg cell level in brain at 10 ug, ip administered for 4 days measured on day 10 by flow cytometry. The class given is functional, organism-based.
In data set [7] the test system is Plasmodium berghei. As to the kind of experiment: Antiparasitic activity against Plasmodium berghei ANKA infected in Laca mouse assessed as increase in CD3+ cell level in spleen at 10 ug, ip administered for 4 days measured on day 10 by flow cytometry. The class given is functional, organism-based.
Data set [8] has as its system Plasmodium berghei. As to the kind of experiment: Antiparasitic activity against Plasmodium berghei ANKA infected in Laca mouse assessed as increase in serum IL-12 level at 10 ug, ip co-administered with chloroquine for 4 days measured on day 10 by sandwich ELISA. The class given is functional, organism-based. (In general: In an ELISA, binding on a coated surface is turned into a signal by an enzyme label.)

The test system of data set [9] is Plasmodium berghei. As to the kind of experiment: Antiparasitic activity against Plasmodium berghei ANKA infected in Laca mouse assessed as increase in serum IL-12 level at 10 ug, ip administered for 4 days measured on day 10 by sandwich ELISA. The class given is functional, organism-based.

As to `CCCCc1nc2c(N)nc3ccccc3c2n1Cc1ccccc1`, the result in the data set with Plasmodium berghei [1], in the data set on Plasmodium berghei [4], in the data set on Plasmodium berghei [5], in the data set with Plasmodium berghei [6], with Plasmodium berghei [7] and in the data set with Plasmodium berghei [8] was Active. The outcome with Plasmodium berghei [9] was Active. Besides, the Activity result in [2] was “Toxic”. The outcome in the data set on Plasmodium berghei [3] was inactive.
